From ChEMBL document CHEMBL1152990, “The mechanism of action of beta-D-2'-deoxy-2'-fluoro-2'-C-methylcytidine involves a second metabolic pathway leading to beta-D-2'-deoxy-2'-fluoro-2'-C-methyluridine 5'-triphosphate, a potent inhibitor of the hepatitis C virus RNA-dependent RNA polymerase” (Antimicrob Agents Chemother, 2008)

Key:
[1] = substrate: Nc1ccn([C@H]2C[C@H](O)[C@@H](COP(=O)(O)O)O2)c(=O)n1; assay: Activity of cloned deoxycytidylate deaminase in human HepG2 cells by spectrophotometric analysis; format: cell-based
Method in brief: (§1)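 Recombinant human DCTD cloned from HepG2 cells, 9.3 nM final, with dCMP substrate. Spectrophotometric deamination at 37°C, monitoring absorbance at 290 nm (Δɛ = 1,694 M−1 cm−1). Rates from linear traces were fitted to Michaelis-Menten to obtain Km, kcat and kcat/Km.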

[2] = substrate: C[C@@]1(F)[C@H](O)[C@@H](COP(=O)(O)O)O[C@H]1n1ccc(N)nc1=O; assay: Activity of cloned deoxycytidylate deaminase in human HepG2 cells by HPLC assay; format: cell-based
Method in brief: (§2)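 Recombinant His-tagged human DCTD cloned from HepG2 cells. 0.56 μg enzyme in 50 mM Tris-HCl pH 7.5, 2 mM MgCl2, 20 mM β-mercaptoethanol, at 37°C. Samples taken at 5, 10 and 20 min, quenched with HCl and filtered. Nucleotides were resolved by SAX HPLC (KH2PO4 pH 3.5 gradient), detected at 254 nm and quantified against standard curves.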

[3] = substrate: C[C@@]1(F)[C@H](O)[C@@H](COP(=O)(O)O)O[C@H]1n1ccc(N)nc1=O; assay: Ratio of Kcat to Km for cloned deoxycytidylate deaminase in human HepG2 cells by HPLC assay; format: cell-based; method in brief: as §2
[4] = substrate: Nc1ccn([C@H]2C[C@H](O)[C@@H](COP(=O)(O)O)O2)c(=O)n1; assay: Ratio of Kcat to Km for cloned deoxycytidylate deaminase in human HepG2 cells by spectrophotometric analysis; format: cell-based; method in brief: as §1
[5] = substrate: C[C@@]1(F)[C@H](O)[C@@H](COP(=O)(O)O)O[C@H]1n1ccc(=O)[nH]c1=O; assay: Activity of cloned UMP-CMP kinase in human HuH7 cells assessed as formation of RO2433 diphosphate by spectrophotometry; format: cell-based; conditions: Huh-7
Method in brief: (§3)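 Recombinant human kinase read out by PK/LDH coupling, following NADH oxidation at 340 nm. Rates were measured over varied substrate levels and fitted for steady-state parameters.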

[6] = substrate: C[C@@]1(F)[C@H](O)[C@@H](COP(=O)(O)O)O[C@H]1n1ccc(=O)[nH]c1=O; assay: Ratio of Kcat to Km for cloned UMP-CMP kinase in human HuH7 cells assessed as formation of RO2433 diphosphate by spectrophotometry; format: cell-based; conditions: Huh-7; method in brief: as §3
[7] = substrate: C[C@@]1(O)[C@H](O)[C@@H](CO)O[C@H]1n1ccc(N)nc1=O; conditions: Homo sapiens; Huh-7
[8] = substrate: Nc1ccn([C@H]2C[C@H](O)[C@@H](CO)O2)c(=O)n1; conditions: Homo sapiens; Huh-7
[9] = substrate: C[C@@]1(F)[C@H](O)[C@@H](CO)O[C@H]1n1ccc(N)nc1=O; conditions: Homo sapiens; Huh-7
[10] = substrate: Nc1ccn([C@@H]2O[C@H](CO)[C@@H](O)[C@H]2F)c(=O)n1; conditions: Homo sapiens; Huh-7
[11] = substrate: C[C@@]1(O)[C@H](O)[C@@H](CO)O[C@H]1n1ccc(N)nc1=O; assay: (§4) Activity of cloned cytidine deaminase in human HuH7 cells at 4 mM by spectrophotometric analysis; format: cell-based; conditions: Huh-7
Method in brief: (§5)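 Recombinant human CDA cloned from Huh-7 cells. Reaction at 30°C in 50 mM Tris-HCl pH 7.5, started by adding enzyme. Deamination was followed spectrophotometrically at wavelengths chosen by substrate level, with Δɛ set per wavelength. Rates came from the linear trace and Beer's law and were fitted to Michaelis-Menten. Highest concentration tested 4 mM.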

[12] = substrate: C[C@@]1(F)[C@H](O)[C@@H](CO)O[C@H]1n1ccc(N)nc1=O; assay: as §4; format: cell-based; conditions: Huh-7; method in brief: as §5
[13] = substrate: Nc1ccn([C@H]2C[C@H](O)[C@@H](CO)O2)c(=O)n1; conditions: Homo sapiens; Huh-7; remark: listed apart in the source
[14] = substrate: Nc1ccn([C@@H]2O[C@H](CO)[C@@H](O)[C@H]2F)c(=O)n1; conditions: Homo sapiens; Huh-7; remark: listed apart in the source

B1: Deoxycytidylate deaminase (Homo sapiens), P32321 (protein)
chain: MSEVSCKKRDDYLEWPEYFMAVAFLSAQRSKDPNSQVGACIVNSENKIVGIGYNGMPNGCSDDVLPWRRTAENKLDTKYPYVCHAELNAIMNKNSTDVKGCSMYVALFPCNECAKLIIQAGIKEVIFMSDKYHDSDEATAARLLFNMAGVTFRKFIPKCSKIVIDFDSINSRPSQKLQ
- Km [1]: 87 µM
- kcat [1]: 246 s⁻¹
- Km [2]: 2000 µM
- kcat [2]: 0.82 s⁻¹
- kcat/Km [3]: 400 M⁻¹ s⁻¹
- kcat/Km [4]: 2.8e+06 M⁻¹ s⁻¹

B2: UMP-CMP kinase (Homo sapiens), P30085 (protein)
chain: MKPLVVFVLGGPGAGKGTQCARIVEKYGYTHLSAGELLRDERKNPDSQYGELIEKYIKEGKIVPVEITISLLKREMDQTMAANAQKNKFLIDGFPRNQDNLQGWNKTMDGKADVSFVLFFDCNNEICIERCLERGKSSGRSDDNRESLEKRIQTYLQSTKPIIDLYEEMGKVKKIDASKSVDEVFDEVVQIFDKEG
- Km [5]: 870 µM
- kcat [5]: 7.9 s⁻¹
- kcat/Km [6]: 9100 M⁻¹ s⁻¹

B3: Cytidine deaminase (Homo sapiens), P32320 (protein)
chain: MAQKRPACTLKPECVQQLLVCSQEAKKSAYCPYSHFPVGAALLTQEGRIFKGCNIENACYPLGICAERTAIQKAVSEGYKDFRAIAIASDMQDDFISPCGACRQVMREFGTNWPVYMTKPDGTYIVMTVQELLPSSFGPEDLQKTQ
- kcat/Km [7]: 58 M⁻¹ s⁻¹
- kcat/Km [8]: 120000 M⁻¹ s⁻¹
- kcat/Km [9]: 65 M⁻¹ s⁻¹
- kcat/Km [10]: 140000 M⁻¹ s⁻¹
- Km [11]: 3100 µM
- kcat [11]: 0.18 s⁻¹
- Km [12]: 4000 µM
- kcat [12]: 0.26 s⁻¹
- Km [13]: 41 µM
- kcat [13]: 4.8 s⁻¹
- Km [14]: 27 µM
- kcat [14]: 3.8 s⁻¹
